Laboratory results reported in PubChem BioAssay AID720702 (The Scripps Research Institute Molecular Screening Center, 2013).
The whole screen tested about 370,000 compounds, of which about 1,200 (0.32%) were called active. This is one part of a sample in which actives are shown more often than they occur. Values without a mark were called inactive.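 How the source made its calls: active means inhibition above the mean of all tested compounds plus 3 SD, set per campaign (cut at about 25% in these data); inactive means the rest.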

These compounds were tested against Tyrosyl-DNA phosphodiesterase 2 (Homo sapiens) (UniProt O95551) (assay: blockers of TDP2 phosphodiesterase activity – biochemical, epi absorbance, recombinant enzyme, primary screen (AID 720702;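 further: 0% = DMSO with enzyme and 100% = buffer with substrate but no TDP2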)). Conditions: recombinant TDP2, T5PNP hydrolysis, p-nitrophenol absorbance 415 nm; at 12.8 µM; stronger effect = higher value.
Method in brief: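 Assay system: recombinant human TDP2 / Reagent: T5PNP substrate at 5 mM, a TopII-DNA adduct mimic / Measured by: epi absorbance from released p-nitrophenol / Evaluation: % inhibition relative to enzyme-containing and enzyme-free wells / Control set: enzyme-free and DMSO wells / Replicates: each compound tested once, singlicate / Schedule: enzyme reaction with compound for 2 h at 37 °C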

Tyrosyl-DNA phosphodiesterase 2 (Homo sapiens), sequence (O95551 whole entry, looked up): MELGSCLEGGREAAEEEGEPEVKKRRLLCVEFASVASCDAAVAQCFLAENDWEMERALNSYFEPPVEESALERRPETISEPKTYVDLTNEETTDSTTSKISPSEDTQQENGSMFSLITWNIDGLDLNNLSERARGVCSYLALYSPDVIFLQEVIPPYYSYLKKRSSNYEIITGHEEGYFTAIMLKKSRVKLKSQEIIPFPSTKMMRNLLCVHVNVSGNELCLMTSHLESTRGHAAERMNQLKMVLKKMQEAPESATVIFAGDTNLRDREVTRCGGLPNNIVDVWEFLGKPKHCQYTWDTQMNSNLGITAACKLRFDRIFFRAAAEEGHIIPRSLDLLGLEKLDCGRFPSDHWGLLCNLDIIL

| Compound | inhibition |
| --- | --- |
| N[C@@H](Cc1c[nH]c2ccccc12)c1nnc(SCc2c(F)cccc2Cl)o1 | 5.28% |
| CCC(C)NC1(c2ccccc2)CCCCC1 (stereo not given) | 5% |
| COc1cc(Cn2c(N)c(C(=O)NCc3ccco3)c3nc4ccccc4nc32)cc(OC)c1OC | 0.54% |
| Cn1c(C(=O)N2CCC(C(=O)N3CCC4(CC3)OCCO4)CC2)cc2sccc21 | -4.33% |
| CCC(C)n1c(O)c(/C=N/Nc2nc3c(c(=O)n(C)c(=O)n3C)n2C)c(=O)[nH]c1=S (stereo not given) | -0.24% |
| Cc1ccccc1CCC[C@@H](CC1CCCCC1)CN(C)C(=O)Oc1ccccc1 | -0.32% |
| CCOC(=O)c1cccc(C2=C(CNC(=O)c3ccncc3)[C@H]3CC[C@@H](C2)N3Cc2ccccc2)c1 | 4.63% |
| CC(Cc1cccs1)NCc1ccc(Cl)cc1 (stereo not given) | 4.69% |
| O=C1NC(=O)N(Cc2ccco2)C(=O)/C1=C\c1ccc(-c2ccc(F)cc2)o1 | 26.3% (active) |
| CCOC(=O)c1c(N)n(Cc2ccccc2)c2nc3ccccc3nc12 | 82.6% (active) |
